Screens deposited in PubChem BioAssay by several laboratories.
Hits are enriched below; roughly 2.2% of the tested compounds scored in any of these assays.
GSTO1 inh = counter-screen for RBBP9 inhibitors: inhibitors of human GSTO1; actives 1.1% (n = 300,000); recombinant GSTO1, activity-based probe fluorescence polarization; inhibition, % at 5.96 µM;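 active = inhibition above the campaign mean inhibition plus 3 SD, cut at about 35% in these data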
PAD4 FP inh = inhibitors of human PAD4. actives 0.41% (n = 330,000). Q9UM07. AID 485272. recombinant PAD4, RCA probe fluorescence polarization. inhibition, % at 6.36 µM;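 active = percent inhibition above a cutoff equal to the mean of all tested compounds plus 3 SD, cut at about 15% in these data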
Apaf1 inhib = blocks human Apaf-1 apoptosome activity; reconstituted apoptosome caspase-3 activity, DEVD-Rh110 fluorescence; inhibition, % at 20 µM; actives 0.71% (n = 330,000); AID 489030; active = inhibition of at least 40% at 20 µM
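Medium: Hepes buffer, pH 7.5 / System: biochemical Apaf-1 apoptosome reconstitution / Measured by: Rh110 fluorescence, excitation 480 nm, emission 540 nm / Times: compound with Apaf-1, dATP, procaspase-3 30 min, then 50 min reaction, room temperature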
Rin1 Abl inh = inhibitors of human Rin1-Abl protein interaction | inhibition, % at 7.35 µM | AID 588664 | TR-FRET Rin1/Abl binding, biochemical | P00519+Q13671 | actives 0.4% (n = 360,000); in the data active = inhibition above about 5%, passing the limit was not always enough
UBC9 SUMO inh = inhibitors of human SUMOylation (UBC9); inhibition, % at 35 µM; AID 2006; actives 0.36% (n = 290,000); HTRF SUMOylation assay, SAE1/SAE2 + UBC9, in vitro; P63279; in the data active = inhibition above about 50%, passing the limit was not always enough; inconclusive = no clear call, values can overlap the other calls
Target sequence (P63279 whole entry, looked up): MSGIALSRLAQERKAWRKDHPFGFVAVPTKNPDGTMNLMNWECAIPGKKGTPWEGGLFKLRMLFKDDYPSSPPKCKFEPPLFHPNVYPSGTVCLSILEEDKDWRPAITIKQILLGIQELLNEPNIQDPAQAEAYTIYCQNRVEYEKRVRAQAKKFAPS
UBC13 inh = human UBC13 polyubiquitination inhibition; P61088; UBC13 polyubiquitin chain formation, TR-FRET; inhibition, % at 20 µM; actives 0.47% (n = 330,000); AID 485273; in the data active = inhibition above about 45%, passing the limit was not always enough; inconclusive = no clear call, values can overlap the other calls
Target sequence (P61088 whole entry, looked up): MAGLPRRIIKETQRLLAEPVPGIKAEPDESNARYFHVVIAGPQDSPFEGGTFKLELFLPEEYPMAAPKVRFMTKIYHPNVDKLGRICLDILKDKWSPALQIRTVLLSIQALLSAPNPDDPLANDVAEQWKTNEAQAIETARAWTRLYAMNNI
Casp3 counter = caspase-3 inhibition (UBC13 counter-screen); shares compounds with UBC13 inh; Recombinant caspase-3, Caspase-Glo 3/7 luminescence, 60 min; inhibition, % at 20 µM; actives 4% (n = 1,400); AID 488856;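 active = mean inhibition across replicates above about 26%, limit read from the data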
Target sequence (P42574 whole entry, looked up): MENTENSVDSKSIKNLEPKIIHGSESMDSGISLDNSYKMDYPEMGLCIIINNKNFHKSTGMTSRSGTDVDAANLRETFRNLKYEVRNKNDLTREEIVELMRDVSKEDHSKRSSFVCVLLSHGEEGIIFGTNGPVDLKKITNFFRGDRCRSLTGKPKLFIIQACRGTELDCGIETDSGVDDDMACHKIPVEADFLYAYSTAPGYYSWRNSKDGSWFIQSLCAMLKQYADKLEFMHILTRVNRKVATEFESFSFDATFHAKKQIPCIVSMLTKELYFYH
UBC13 conf = confirmation of human UBC13 polyubiquitin inhibitors; shares compounds with UBC13 inh; UBC13 polyubiquitination, TR-FRET, biochemical; actives 68% (n = 1,400); inhibition, % at 10 µM; in the data active = inhibition above about 45%; inconclusive = no clear call, values can overlap the other calls
Each line names hits and unclear results; the compound was inactive in the other large screens (follow-up assays come after a bar, where shown).

Cc1c(C(=O)O)cccc1-c1ccc(/C=C2/NC(=O)N(c3ccccc3)C2=O)o1	none
CCOc1ccc(Nc2nc(NCC3CCCO3)c3ccccc3n2)cc1 (configuration not stated)	UBC13 inh 66 | Casp3 counter inactive | UBC13 conf 86
COc1ccc(CNC(=O)C2(CC3CC(c4ccccc4)=NO3)CCN(C(=O)OC(C)(C)C)CC2)cc1 (configuration not stated)	UBC13 inh 77 (no result: UBC9 SUMO inh) | Casp3 counter inactive | UBC13 conf inactive
COCc1cc(=O)[nH]c(Nc2nc3ccc(C)cc3o2)n1	UBC13 inh 74.2 | Casp3 counter 26.9 | UBC13 conf 89.2
COc1ccc(OC(=O)N(C)C[C@H]2OCc3cn(nn3)CCCC(=O)N([C@H](C)CO)C[C@@H]2C)cc1	none (no result: GSTO1 inh, PAD4 FP inh, Apaf1 inhib, UBC9 SUMO inh, UBC13 inh)
CCCn1c(NC(=O)c2ccc(C)cc2)nc2ccccc21	none
CNC(=O)NC(=O)CSc1nnc(C(F)(F)F)n1C	none
COc1ccc(-c2oc(=O)c3cc(OC)c(OC)cc3c2C#CC2(O)CCCCC2)cc1	UBC13 inh 47 (no result: GSTO1 inh, UBC9 SUMO inh) | Casp3 counter inactive | UBC13 conf inactive
Cc1cc2nc(NCCCO)n(CC(=O)c3cc(C(C)(C)C)c(O)c(C(C)(C)C)c3)c2cc1C	UBC13 inh 70.3 (no result: UBC9 SUMO inh) | Casp3 counter inactive | UBC13 conf 48.6
CCN(CC(=O)Nc1ccc(OC)cc1)C(=O)c1cccc(S(=O)(=O)N2CCN(c3ccccc3)CC2)c1	none (no result: GSTO1 inh, PAD4 FP inh, Apaf1 inhib, UBC9 SUMO inh, UBC13 inh)
CC(=O)Nc1ccc(NC(=O)CSc2ncc(C(=O)Nc3ccc(F)cc3)c(=O)n2C)cc1	UBC13 inh 71 (no result: UBC9 SUMO inh) | Casp3 counter 98 | UBC13 conf 62
CCCC[C@@H]1CNCCN1CCc1cc(C(F)(F)F)cc(C(F)(F)F)c1	UBC13 inh 55 (no result: UBC9 SUMO inh) | Casp3 counter inactive | UBC13 conf inactive
O=C(Cn1nnc(-c2ccc(F)cc2)n1)NC(=O)NC1CCCCC1	none (no result: GSTO1 inh, PAD4 FP inh, Apaf1 inhib, UBC9 SUMO inh, UBC13 inh)
Cc1ccccc1C(=O)NNS(=O)(=O)c1ccc(F)cc1	none (no result: GSTO1 inh, PAD4 FP inh, Apaf1 inhib, UBC9 SUMO inh, UBC13 inh)
CCNC(=O)c1ccccc1NC(=O)c1cccc(S(=O)(=O)N2CCC(C)CC2)c1	UBC13 inh 67 | Casp3 counter inactive | UBC13 conf 75
COc1ccc(S(=O)(=O)N2CCN(c3ccc4nnc(-c5ccccc5)n4n3)CC2)cc1	Apaf1 inhib 64.9, UBC13 inh 51.2 | Casp3 counter inactive | UBC13 conf inactive
C=CCNC(=O)NC(=O)CSc1nnc(C(F)(F)F)n1C	UBC13 inh 48 | Casp3 counter inactive | UBC13 conf inactive
NC(=O)c1c(NC(=O)C(=O)NCCCN2CCOCC2)sc2c1CCCC2	UBC13 inh 52 | Casp3 counter inactive | UBC13 conf 73
CNC[C@H](Cc1ccccc1)NC[C@@H](Cc1cccc2ccccc12)NCCc1ccc(C)cc1	Apaf1 inhib 48.2, UBC13 inh 95.5 | Casp3 counter inactive | UBC13 conf 90.0
Cc1nc(N)sc1C(=O)NN	UBC13 inh 49 | Casp3 counter inactive | UBC13 conf inactive
CCOC(=O)C1=C(COC(=O)c2cc(OC)c(OC)c(OC)c2)NC(=O)NC1C (configuration not stated)	UBC13 inh 61.8 (no result: UBC9 SUMO inh) | Casp3 counter inactive | UBC13 conf 83.5
Nc1ccc(OCCCc2c(N)nc(N)nc2N)cc1	UBC13 inh 47 | Casp3 counter inactive | UBC13 conf 64
CCc1ccccc1OCC(=O)OCC(=O)Nc1cc(C)on1	UBC13 inh 48 (no result: GSTO1 inh, UBC9 SUMO inh) | Casp3 counter inactive | UBC13 conf inactive
C[C@@H]1CN([C@H](C)CO)C(=O)CCCn2cc(nn2)CO[C@H]1CN(C)C(=O)Nc1ccnc(N2CCOCC2)c1	none (no result: GSTO1 inh, PAD4 FP inh, Apaf1 inhib, UBC9 SUMO inh, UBC13 inh)
NC(=S)N=Nc1c(O)[nH]c2cc(F)c(F)cc12	UBC13 inh 82 | Casp3 counter inactive | UBC13 conf 99
Cc1cc(N2CCN(C)CC2)nc2ccc(NC(=S)N3CCN(c4cccc(Cl)c4)CC3)cc12	UBC13 inh 61 | Casp3 counter inactive | UBC13 conf 54
O=c1cc(CN2CCN(c3ccccc3)CC2)nc2scc(-c3ccccc3)n12	none
COC(=O)N1CCCCC1c1cc(C(=O)N2CCOCC2)no1 (configuration not stated)	none (no result: GSTO1 inh, PAD4 FP inh, Apaf1 inhib, UBC9 SUMO inh, UBC13 inh)
Cc1ccc(/C=C2\SC(=S)N(C3CCS(=O)(=O)C3)C2=O)o1 (configuration not stated)	none
COC1=C(Nc2ccc(OC)cc2)C(=O)c2ccccc2C1=O	none
Cc1ccc(Nc2cc(C)nc(NCc3ccccc3)n2)cc1	UBC13 inh 56 | Casp3 counter inactive | UBC13 conf 83
COc1ccc(-c2noc(CCC(=O)NC3CCCCCC3)n2)cc1OC	none (no result: GSTO1 inh, PAD4 FP inh, Apaf1 inhib, UBC9 SUMO inh, UBC13 inh)
CCc1ccc2nc(N(CCCN(C)C)C(=O)c3ccc(C(=O)c4ccccc4)cc3)sc2c1	UBC13 inh 73.5 | Casp3 counter inactive | UBC13 conf 107.8
C/C(=N\NC(=O)c1nn(C)c(C)c1Br)c1ccc(NC(=O)C2CCCC2)cc1	none (no result: GSTO1 inh, PAD4 FP inh)
O=C(NN=C1CCN(Cc2ccccc2)CC1)c1ccccc1O	none
CCCc1cc(C(=O)Nc2ccc(C(C)=O)cc2)no1	none
O=C(/C=C/c1ccco1)NC(=S)Nc1ccc(C(=O)O)cc1	none
O=C(NN1C(=O)c2ccc3c4c(ccc(c24)C1=O)CC3)c1ccc(Br)cc1	UBC13 inh 57 | Casp3 counter inactive | UBC13 conf 63
CC1=CCC2C(=O)N(c3cccc(C(=O)Nc4ccccc4Cl)c3)C(=O)C2C1 (configuration not stated)	none
C=CCn1c(=O)c(C(=O)Nc2cccnc2)c(O)c2ccccc21	none
CCCC[C@@H]1CNC(=O)C(=O)N1CCc1cc(C(F)(F)F)cc(C(F)(F)F)c1	none
CN(C)c1ccc(NC(=O)CN2CCC(NC(=O)C3CCCCC3)CC2)cc1	UBC13 inh 64 | Casp3 counter inactive | UBC13 conf 82
COc1ccccc1[C@@H]1C(c2cccc(C)c2)=NN(c2ccccc2)[C@H]1C(=O)N1CCOC1=O	UBC13 inh 46 | Casp3 counter inactive | UBC13 conf 46
O=C1c2cccc3cccc(c23)C(=O)N1CCN1CCN(CC(O)COc2ccccc2)CC1 (configuration not stated)	UBC13 inh 54 | Casp3 counter inactive | UBC13 conf inactive
Cc1cccc(C(=O)Oc2ccc(/C=N/NC(=O)c3ccc(O)cc3)cc2)c1	none (no result: GSTO1 inh, PAD4 FP inh)
CC1CCCC(C)N1CCCNC(=O)c1cc2c(s1)-c1ccccc1OC2 (configuration not stated)	none
